# TAAR1 ag – agonists of human TAAR1. Q96RJ0. CHO RD-HGA16 TAAR1, Fluo-8 calcium fluorescence; vehicle wells 0%, saturating PEA agonist 100%. activation, % at 3 µM. hit rate 0.99% among 360,000. AID 624467;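 active = activation above the mean activation of all test compounds in the run plus 3 SD, cut at about 38% in these data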
#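 test system = CHO RD-HGA16 cells carrying human TAAR1 plus Gα16 | schedule = 17-24 h seeding, 75 min 37 °C dye, 30 min RT | compound dosing = 3 µM single concentration | control set = DMSO and PEA EC100 | replicates = n 1 | signal = Fluo-8 fluorescence, 5 s baseline then 140 s kinetic read | measure = percent activation vs PEA EC100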
# GPR7 antagonist – blocks human GPR7 receptor signaling. P48145. GPR7-expressing cells, fluorescence antagonist assay. inhibition, % at 4.4 µM. hit rate 1.1% among 290,000; in the data active = inhibition above about 16%, passing the limit was not always enough;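 note: cells stimulated with the agonist NPW; 0% = agonist with vehicle and 100% = vehicle without agonist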
# zfTRPN1 agonist – zebrafish TRPN1 (NompC) channel agonism; HEK293 zebrafish TRPN1-YFP, Fluo-8 calcium fluorescence; 100% = response to 87 µM carbachol; activation, % at 3 µM; hit rate 0.18% among 220,000;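 active = activation above its plate's cutoff, the mean activation of test wells on that plate plus 3 SD, cut at about 19% in these data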;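 note: 0% = DMSO alone and 100% = 87 µM carbachol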
#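 Material: zebrafish TRPN1-YFP in HEK293 cells. Doses: one dose of 3 µM, 0.3% DMSO. Incubation: dye 1 h 37 °C plus 30 min RT. Measured by: intracellular calcium fluorescence with Fluo-8.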
# LANA-H2A inh – blocks KSHV LANA binding to histone H2A/H2B; inhibition, % (concentration not given with the values); hit rate 0.6% among 320,000; cell-free LANA-H2A/H2B peptide, fluorescence polarization; in the data active = inhibition mostly above about 10%, no sharp cut-off; inactive = mostly below about 6.7%
# Target sequence (Q9QR71 whole entry, looked up): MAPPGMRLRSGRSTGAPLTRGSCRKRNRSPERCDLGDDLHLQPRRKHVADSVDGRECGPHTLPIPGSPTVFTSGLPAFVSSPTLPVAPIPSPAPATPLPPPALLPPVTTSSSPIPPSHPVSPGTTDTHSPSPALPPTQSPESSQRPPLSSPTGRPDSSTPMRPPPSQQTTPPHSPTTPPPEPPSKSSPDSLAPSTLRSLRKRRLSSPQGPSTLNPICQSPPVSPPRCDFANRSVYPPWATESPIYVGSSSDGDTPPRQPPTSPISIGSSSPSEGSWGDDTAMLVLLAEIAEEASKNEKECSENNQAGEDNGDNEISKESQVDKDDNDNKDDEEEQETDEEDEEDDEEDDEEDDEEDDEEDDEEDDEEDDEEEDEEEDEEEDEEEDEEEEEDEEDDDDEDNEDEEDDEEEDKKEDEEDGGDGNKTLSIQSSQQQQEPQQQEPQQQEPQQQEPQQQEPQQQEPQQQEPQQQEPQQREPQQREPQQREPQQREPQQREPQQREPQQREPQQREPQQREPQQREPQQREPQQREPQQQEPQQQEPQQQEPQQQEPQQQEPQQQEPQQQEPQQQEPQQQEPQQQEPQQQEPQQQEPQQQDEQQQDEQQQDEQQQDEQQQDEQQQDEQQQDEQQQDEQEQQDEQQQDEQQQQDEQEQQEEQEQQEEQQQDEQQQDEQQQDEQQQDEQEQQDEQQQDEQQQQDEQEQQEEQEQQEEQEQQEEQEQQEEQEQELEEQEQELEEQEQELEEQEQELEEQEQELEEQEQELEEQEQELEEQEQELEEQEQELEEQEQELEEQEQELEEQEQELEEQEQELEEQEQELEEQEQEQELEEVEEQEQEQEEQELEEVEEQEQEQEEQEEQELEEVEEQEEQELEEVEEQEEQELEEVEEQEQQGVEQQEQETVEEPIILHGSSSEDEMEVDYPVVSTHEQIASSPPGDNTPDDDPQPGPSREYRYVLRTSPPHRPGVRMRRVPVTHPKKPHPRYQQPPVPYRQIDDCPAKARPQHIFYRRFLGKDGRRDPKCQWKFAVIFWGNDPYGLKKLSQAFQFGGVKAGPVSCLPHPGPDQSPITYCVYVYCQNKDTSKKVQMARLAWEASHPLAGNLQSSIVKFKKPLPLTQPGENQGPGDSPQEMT
# TAAR1 antag – antagonists of human TAAR1; CHO RD-HGA16 TAAR1, Fluo-8 calcium fluorescence, antagonist; inhibition, % at 3 µM; hit rate 1.5% among 360,000; AID 624466;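 active = inhibition above a per-plate cutoff, the mean inhibition of test compounds on that plate plus 3 SD, cut at about 49% in these data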;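 note: 0% = DMSO plus EC80 beta-PEA response and 100% = DMSO alone without agonist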
#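 Test system: RD-HGA16 CHO cells with stable hTAAR1 and Gα16 / Probe or stimulus: EC80 β-phenethylamine stimulus / Times: seeding 17-24 h prior, 75-min 37 °C, 30-min RT dye loading / Detection: Fluo-8 calcium-sensitive fluorescence / Read-out basis: % inhibition scaled between DMSO and EC80 PEA controls / Repeats: singlicate, one well per test compound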
# TRPML3 ag – agonists of human TRPML3 channel; activation, % at 3 µM; hit rate 0.29% among 220,000; HEK293 TRPML3-YFP, Fluo-8 calcium fluorescence; 100% = the carbachol control signal; Q8TDD5;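 active = activation above its plate's cutoff, the mean activation of the plate's test wells plus 3 SD, cut at about 12% in these data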;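 note: 0% = DMSO only wells and 100% = carbachol wells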
#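 Test system: HEK293 cells stably carrying human TRPML3-YFP; Doses: single dose, 3 µM final nominal compound, 0.3% DMSO final; Schedule: dye loading 1 h 37 °C then 30 min ambient, 125 s read; Technique: Fluo-8 calcium fluorescence; Benchmarks: high control carbachol 87 µM, low control DMSO.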
# nonsel antag count – counter-screen for TAAR1 antagonists: nonselective antagonists; shares compounds with TAAR1 antag; inhibition, % at 3 µM; counterscreen cell line, calcium fluorescence, antagonist mode; hit rate 77% among 2,400; in the data active = inhibition above about 22%;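 note: CHO-Ga16 host cells stimulated with ATP at an EC80 level; 0% = agonist EC80 plus vehicle and 100% = vehicle without agonist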
# TAAR1 antag conf – confirmation of human TAAR1 antagonists; shares compounds with TAAR1 antag; TAAR1-expressing cells, fluorescence antagonist read-out; inhibition, % at 3 µM; hit rate 40% among 2,400; in the data active = inhibition above about 49%;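 note: CHO-Ga16 host cells challenged with agonist PEA near its EC80; 0% = agonist at EC80 plus vehicle and 100% = vehicle with no agonist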
# Ga16 nonsel ag – nonselective Ga16 agonist in TAAR1 antagonist counter-screen; AID 651953; Ga16-expressing cells, calcium fluorescence, agonist counterscreen; hit rate 18% among 2,400; shares compounds with TAAR1 antag; activation, % at 3 µM; in the data active = activation above about 12%;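 note: 0% = vehicle wells and 100% = saturating stimulus response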
# TAAR1 ag count – activates human TAAR1 in antagonist counter-screen; hTAAR1 cell line, fluorescence activation, agonist mode; activation, % at 3 µM; hit rate 2% among 2,400; shares compounds with TAAR1 antag; AID 651955; in the data active = activation above about 37%;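 note: CHO cells stably expressing TAAR1 with calcium dye readout; 0% = DMSO vehicle and 100% = full agonist response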
# The depositor's hits bear a star; . = no result given. Rows were chosen to be rich in hits. Some 3.4% of all compounds tested hit in one or more screens of this group.
SMILES,TAAR1 ag,GPR7 antagonist,zfTRPN1 agonist,LANA-H2A inh,TAAR1 antag,TRPML3 ag,nonsel antag count,TAAR1 antag conf,Ga16 nonsel ag,TAAR1 ag count
O=C(C1CCC(=O)N1Cc1ccc(F)cc1)N1CCC2(CC1)OCCO2 (stereo not given),6.0,-7.9,0.5,-11.6,10.5,0.7,.,.,.,.
CSCCC(c1nnnn1-c1c(C)cccc1C)N1CCC(n2c(=O)[nH]c3ccccc32)CC1 (stereo not given),11.2,.,.,.,53.2*,.,24.3*,54.9*,7.3,13.9
COc1ccccc1OP(=O)(Nc1ccc(Br)cc1)Oc1ccccc1OC,9.5,7.2,.,3.3,78.3*,.,30.2*,55.8*,6.9,7.3
CSCCC(c1nnnn1C1CCCC1)N1CCC(n2c(=O)[nH]c3ccccc32)CC1 (stereo not given),23.0,.,.,.,55.8*,.,22.7*,48.1,7.8,21.4
Cc1ccc2c(C)c3ccc4ccccc4c3c[n+]2c1,-0.7,.,.,.,-12.3,.,.,.,.,.
O=C1NCN(c2ccccc2)C12CCN(C(c1ccnc3ccccc13)c1nnnn1-c1ccc3c(c1)OCCO3)CC2 (stereo not given),19.0,.,.,.,59.2*,.,28.5*,43.3,10.4,10.7
CC(C)N(C(=O)CCl)c1ccccc1,0.2,.,.,.,-14.1,.,.,.,.,.
O=S(=O)(c1ccc(Cl)cc1)N1Cc2ccccc2-n2nncc2C1,1.0,.,.,.,-14.5,.,.,.,.,.
CC(=O)c1ccc2c(c1)C1C(Cl)C(Sc3ccccc3[N+](=O)[O-])CC1C(c1ccccc1)N2 (stereo not given),2.2,5.0,-1.8,0.3,-1.6,0.4,.,.,.,.
Cc1cccc(NP(=O)(Oc2ccccc2)Oc2ccccc2)c1C,5.5,-3.5,.,0.7,73.4*,.,23.9*,44.2,5.9,3.3
C[C@@H]1CN([C@H](C)CO)C(=O)CCCn2cc(nn2)CO[C@H]1CN(C)C(=O)Oc1cccc2ccccc12,-0.1,.,.,.,10.8,.,.,.,.,.
COC(=O)C1(F)C(=O)NC(=O)NC1O (stereo not given),1.8,.,.,.,-19.6,.,.,.,.,.
O=C(COC(=O)c1cc(Br)cc(Br)c1O)NC12CC3CC(CC(C3)C1)C2,-0.2,.,.,.,27.1,.,.,.,.,.
O=C1NCN(c2ccccc2)C12CCN(C(c1ccccc1)c1nnnn1Cc1ccccc1)CC2 (stereo not given),8.7,.,.,.,53.0*,.,19.6,30.2,7.1,2.9
Cc1c(C(=O)N2CCC3(CC2)OCCO3)sc2ncnc(N3CCN(c4ccccn4)CC3)c12,22.9,-13.4,5.1,-6.1,61.3*,2.3,27.9*,50.2*,8.4,7.1
Cc1cccc(C)c1-n1nnnc1C(C1CC1)N1CCC(n2c(=O)[nH]c3ccccc32)CC1 (stereo not given),1.6,.,.,.,18.8,.,.,.,.,.
COc1ccc(NP(=O)(Oc2ccc(Cl)cc2)Oc2ccc(Cl)cc2)cc1OC,-1.1,0.3,-0.1,2.0,39.2,0.1,.,.,.,.
COC(=O)C1=C(c2ccc(F)cc2OCc2ccccc2)C[C@@H]2CC[C@H]1N2C(=O)NCc1ccc([N+](=O)[O-])cc1,6.2,.,.,3.7,57.9*,.,27.3*,32.8,2.1,-2.6
CC(=O)c1ccc2c(c1)C1C(Cl)C(Sc3ccccc3[N+](=O)[O-])CC1C(c1ccccc1[N+](=O)[O-])N2 (stereo not given),8.7,2.7,-1.0,1.6,58.5*,-0.3,34.4*,45.5,6.7,4.2
CSCCC(c1nnnn1Cc1ccccc1)N1CCC2(CC1)C(=O)NCN2c1ccccc1 (stereo not given),13.2,.,.,.,52.4*,.,27.9*,39.8,7.0,6.3
CSCCC(c1nnnn1C1CCCC1)N1CCC2(CC1)C(=O)NCN2c1ccccc1 (stereo not given),6.9,.,.,.,14.7,.,.,.,.,.

# Source: PubChem BioAssay
